Molecules are shown by their SMILES.

Data set [1] deals with Liver microsome. Put plainly: Drug level in pooled human liver microsomes treated with 10 uM T-5224 assessed as compound formation after 5 to 30 mins by HPLC method. It counts as ADME. The method in brief: (§1)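 Pooled human liver microsomes at 0.5 mg protein/mL, or pooled intestinal microsomes at 0.25 mg/mL, in 50 mM Tris-HCl pH 7.5, 8 mM MgCl2, alamethicin, with 2 mM UDPGA. T-5224 at 10 μM, 10 min at 37°C after 5 min preincubation; stopped with acetonitrile. HPLC with UV at 290 nm. Linearity was tested over 0.1–1.0 mg/mL protein and 5–30 min.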
(In general: Liver microsomes are a subcellular fraction often used to study metabolism.)

Data set [2] deals with T1, UDP-glucuronosyltransferase 1A8 (Homo sapiens, UniProt Q9HAW9).
T1 sequence (Q9HAW9 whole entry): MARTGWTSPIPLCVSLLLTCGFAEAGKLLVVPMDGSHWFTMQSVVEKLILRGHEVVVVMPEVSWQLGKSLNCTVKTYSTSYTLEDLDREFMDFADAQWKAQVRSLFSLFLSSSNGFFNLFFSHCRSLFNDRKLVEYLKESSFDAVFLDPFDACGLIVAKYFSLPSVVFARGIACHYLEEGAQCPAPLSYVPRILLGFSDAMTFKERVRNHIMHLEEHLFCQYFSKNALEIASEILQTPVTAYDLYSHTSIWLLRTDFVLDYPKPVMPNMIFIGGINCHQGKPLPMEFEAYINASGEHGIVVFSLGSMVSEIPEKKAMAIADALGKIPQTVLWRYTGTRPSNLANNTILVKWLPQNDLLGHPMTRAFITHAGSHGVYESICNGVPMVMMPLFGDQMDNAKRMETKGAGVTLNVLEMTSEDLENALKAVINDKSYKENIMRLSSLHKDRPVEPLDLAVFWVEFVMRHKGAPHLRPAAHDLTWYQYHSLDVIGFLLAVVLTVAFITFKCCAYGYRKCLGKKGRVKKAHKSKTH
Put plainly: Drug level assessed as human UGT1A8-mediated compound formation from 5 to 50 uM T-5224 after 60 mins in presence of UDP-glucuronic acid using 0.05 to 0.2 mg/ml by HPLC method. It counts as ADME. The settings on record: recombinant enzyme, 1 h. The method in brief:
(§2)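 Recombinant human UGT microsomes from baculovirus-infected insect cells, 0.1 mg protein/mL, in 50 mM Tris-HCl pH 7.5, 8 mM MgCl2, alamethicin. T-5224 in DMSO (2% v/v final). Preincubated 5 min at 37°C, started with 2 mM UDPGA, run 60 min at 37°C and stopped with acetonitrile. Glucuronides resolved by C18 HPLC with UV at 290 nm. Linearity was checked at 0.05–0.2 mg/mL protein and 10–60 min.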

Data set [3] addresses T2, UDP-glucuronosyltransferase 1A3 (Homo sapiens, UniProt P35503).
T2 sequence (P35503 whole entry): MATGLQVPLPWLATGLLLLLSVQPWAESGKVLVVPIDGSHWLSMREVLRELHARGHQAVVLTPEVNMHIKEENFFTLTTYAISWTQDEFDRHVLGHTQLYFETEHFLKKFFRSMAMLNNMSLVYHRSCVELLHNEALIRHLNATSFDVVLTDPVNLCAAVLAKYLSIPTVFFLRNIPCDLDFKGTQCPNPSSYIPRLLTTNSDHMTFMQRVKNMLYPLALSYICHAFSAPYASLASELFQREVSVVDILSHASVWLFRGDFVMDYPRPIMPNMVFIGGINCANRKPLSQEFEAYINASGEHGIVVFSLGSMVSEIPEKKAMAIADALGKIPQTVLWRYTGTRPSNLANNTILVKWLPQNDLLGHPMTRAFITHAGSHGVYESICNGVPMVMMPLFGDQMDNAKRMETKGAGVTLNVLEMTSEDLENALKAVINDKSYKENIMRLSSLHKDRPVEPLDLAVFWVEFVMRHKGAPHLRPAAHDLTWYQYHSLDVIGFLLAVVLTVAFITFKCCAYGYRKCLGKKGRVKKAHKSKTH
Put plainly: Drug level assessed as human UGT1A3-mediated compound formation from 5 to 50 uM T-5224 after 10 to 60 mins in presence of UDP-glucuronic acid by HPLC method. Format: ADME. The settings on record: recombinant enzyme. The gist of the method: as §2

The test system of data set [4] is Liver microsome. Put plainly: Drug level in pooled human liver microsomes treated with 10 uM T-5224 assessed as compound formation after 10 mins using 0.1 to 1.0 mg/ml microsomal protein content by HPLC method. Format: ADME. The method in brief:
as §1

For data set [5], the target named is T2, UDP-glucuronosyltransferase 1A3. Put plainly: Drug level assessed as human UGT1A3-mediated compound formation from 5 to 50 uM T-5224 after 60 mins in presence of UDP-glucuronic acid by HPLC method. It counts as ADME. To be noted: recombinant enzyme, 1 h. The gist of the method: as §2
For data set [6], the system named is Liver microsome. Put plainly: Drug level in pooled human liver microsomes treated with 10 uM T-5224 assessed as compound formation after 10 mins by HPLC method. Format: ADME. The method in brief:
as §1

Data set [7] addresses T1, UDP-glucuronosyltransferase 1A8. Put plainly: Drug level assessed as human UGT1A8-mediated compound formation from 5 to 50 uM T-5224 after 60 mins in presence of UDP-glucuronic acid by HPLC method. Format: ADME. The settings on record: recombinant enzyme, 1 h. The method in brief:
as §2

For data set [8], the target named is T2, UDP-glucuronosyltransferase 1A3. Put plainly: Drug level assessed as human UGT1A3-mediated compound formation from 5 to 50 uM T-5224 after 60 mins in presence of UDP-glucuronic acid using 0.05 to 0.2 mg/ml by HPLC method. It counts as ADME. To be noted: recombinant enzyme, 1 h. The gist of the method:
as §2

Data set [9] deals with T3, UDP-glucuronosyltransferase 1A1 (Homo sapiens, UniProt P22309).
T3 sequence (P22309 whole entry): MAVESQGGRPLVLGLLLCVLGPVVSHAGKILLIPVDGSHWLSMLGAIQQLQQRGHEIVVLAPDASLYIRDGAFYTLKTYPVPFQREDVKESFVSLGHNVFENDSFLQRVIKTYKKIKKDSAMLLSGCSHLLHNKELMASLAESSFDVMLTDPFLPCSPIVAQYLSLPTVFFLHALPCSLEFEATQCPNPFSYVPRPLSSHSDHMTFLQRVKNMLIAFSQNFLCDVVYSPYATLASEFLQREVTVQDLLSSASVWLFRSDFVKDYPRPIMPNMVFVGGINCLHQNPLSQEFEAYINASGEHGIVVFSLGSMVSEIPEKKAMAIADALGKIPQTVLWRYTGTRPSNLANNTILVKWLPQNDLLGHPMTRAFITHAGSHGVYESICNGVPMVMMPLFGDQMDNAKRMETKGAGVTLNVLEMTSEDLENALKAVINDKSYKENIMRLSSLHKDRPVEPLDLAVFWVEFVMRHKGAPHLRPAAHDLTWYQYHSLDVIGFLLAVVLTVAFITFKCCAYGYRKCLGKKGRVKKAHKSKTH
Put plainly: Drug level assessed as human UGT1A1-mediated compound formation from 5 to 50 uM T-5224 after 10 to 60 mins in presence of UDP-glucuronic acid by HPLC method. It counts as ADME. To be noted: recombinant enzyme. The gist of the method: as §2

Data set [10] is described as follows: Drug level in pooled human intestinal microsomes treated with 10 uM T-5224 assessed as compound formation after 10 mins using 0.1 to 1.0 mg/ml microsomal protein content by HPLC method. It counts as ADME, Intestine, Microsome. The method in brief: as §1
The target of data set [11] is T3, UDP-glucuronosyltransferase 1A1. Put plainly: Drug level assessed as human UGT1A1-mediated compound formation from 5 to 50 uM T-5224 after 60 mins in presence of UDP-glucuronic acid using 0.05 to 0.2 mg/ml by HPLC method. Format: ADME. The settings on record: recombinant enzyme, 1 h. The method in brief: as §2
Data set [12] is described as follows: Drug level in pooled human intestinal microsomes treated with 10 uM T-5224 assessed as compound formation after 5 to 30 mins by HPLC method. It counts as ADME, Intestine, Microsome. The method in brief:
as §1

Data set [13] is described as follows: Drug level in pooled human intestinal microsomes treated with 10 uM T-5224 assessed as compound formation after 10 mins by HPLC method. Format: ADME, Intestine, Microsome. The method in brief: as §1
In data set [14] the test system is Liver microsome. Put plainly: Drug level in pooled human liver microsomes treated with T-5224 assessed as compound formation in presence of UDPGA by LC-MS/MS method. It counts as ADME.
The target in data set [15] is T1, UDP-glucuronosyltransferase 1A8. Put plainly: Drug level assessed as human UGT1A8-mediated compound formation from 5 to 50 uM T-5224 after 10 to 60 mins in presence of UDP-glucuronic acid by HPLC method. Format: ADME. To be noted: recombinant enzyme. The method in brief: as §2
Data set [16] has as its target T3, UDP-glucuronosyltransferase 1A1. Put plainly: Drug level assessed as human UGT1A1-mediated compound formation from 5 to 50 uM T-5224 after 60 mins in presence of UDP-glucuronic acid by HPLC method. The settings on record: recombinant enzyme, 1 h. It counts as ADME. The gist of the method: as §2

As for `O=C(O)CCc1cc(C(=O)c2ccc(OC3CCCC3)cc2O)ccc1OCc1ccc2c(O[C@@H]3O[C@H](C(=O)O)[C@@H](O)[C@H](O)[C@H]3O)noc2c1`, the Drug metabolism entry was “Dose-dependent effect” in [1]; “Dose-dependent effect” in data set [2]; “Dose-dependent effect” in data set [3]; “Dose-dependent effect” in [4]; “metabolite_detected” in [5]; “metabolite_detected” in [6]. In addition, the Drug metabolism result is reported as “metabolite_detected” in [7]; “Dose-dependent effect” in data set [8]; “Dose-dependent effect” in [9]; “Dose-dependent effect” in data set [10]; “Dose-dependent effect” in data set [11]; “Dose-dependent effect” in data set [12]. The Drug metabolism result in data set [13] is listed as “metabolite_detected”; in [14], “metabolite_detected”; in data set [15] it was “Dose-dependent effect”; in data set [16] it was “metabolite_detected”.

Source of the values: ChEMBL document CHEMBL3526015, “Metabolism of the c-Fos/activator protein-1 inhibitor T-5224 by multiple human UDP-glucuronosyltransferase isoforms” (Drug Metab Dispos, 2011).
